Test results from ChEMBL document CHEMBL3585276, “Topoisomerase I and II inhibitory activity, cytotoxicity, and structure-activity relationship study of dihydroxylated 2,6-diphenyl-4-aryl pyridines” (Bioorg Med Chem, 2015).

How the values were obtained:
HCT-15 = assay: Cytotoxicity against human HCT15 cells measured on day 4 by CCK8 assay; type: functional, cell-based; settings: HCT-15, 96 h
How it was run: (§1)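 Cells seeded at […], grown overnight in medium with 10% FBS at 37 °C under 5% CO2. On day 2 they were serum-starved 4 h, then exposed to graded compound concentrations. On day 4 CCK-8 was added for a further 4 h and absorbance read at 450 nm. IC50 came from a four-parameter logistic fit, mean ± SD of three experiments in triplicate.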

HeLa = assay: Cytotoxicity against human HeLa cells measured on day 4 by CCK8 assay; type: functional, cell-based; settings: 96 h; how it was run: as §1
DU-145 = assay: Cytotoxicity against human DU145 cells measured on day 4 by CCK8 assay; type: functional, cell-based; settings: DU-145, 96 h; how it was run: as §1
[1] = target: T1, DNA topoisomerase 1 (Homo sapiens) (UniProt P11387); assay: Inhibition of recombinant human DNA topoisomerase-1 assessed as relaxation of supercoiled DNA pBR322 at 100 uM after 30 mins by agarose gel electrophoresis relative to control
T1 sequence (whole entry): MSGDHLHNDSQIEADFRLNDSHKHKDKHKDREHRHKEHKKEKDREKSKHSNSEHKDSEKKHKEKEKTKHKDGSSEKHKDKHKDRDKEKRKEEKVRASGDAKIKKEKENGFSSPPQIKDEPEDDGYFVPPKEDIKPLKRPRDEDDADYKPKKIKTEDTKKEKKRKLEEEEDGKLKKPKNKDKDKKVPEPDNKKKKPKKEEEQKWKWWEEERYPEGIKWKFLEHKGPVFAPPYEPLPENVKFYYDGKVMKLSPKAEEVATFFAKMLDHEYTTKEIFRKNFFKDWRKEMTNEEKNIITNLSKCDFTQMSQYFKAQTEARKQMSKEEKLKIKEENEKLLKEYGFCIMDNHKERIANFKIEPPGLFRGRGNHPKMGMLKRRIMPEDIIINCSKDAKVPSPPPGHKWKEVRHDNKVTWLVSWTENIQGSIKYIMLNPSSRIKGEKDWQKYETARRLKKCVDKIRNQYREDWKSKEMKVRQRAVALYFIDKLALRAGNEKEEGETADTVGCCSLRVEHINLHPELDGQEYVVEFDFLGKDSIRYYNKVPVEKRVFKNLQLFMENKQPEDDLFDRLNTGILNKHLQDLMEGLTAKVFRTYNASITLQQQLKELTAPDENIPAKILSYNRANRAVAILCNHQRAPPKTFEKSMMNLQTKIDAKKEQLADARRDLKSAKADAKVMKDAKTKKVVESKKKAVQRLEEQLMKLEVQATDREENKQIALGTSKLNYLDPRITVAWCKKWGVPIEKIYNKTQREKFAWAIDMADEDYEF
How it was run: (§2)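 Relaxation assay with 100 ng pBR322 plasmid DNA and 1 unit recombinant human topo I. Buffer was 10 mM Tris–HCl pH 7.9, 150 mM NaCl, 0.1% BSA, 1 mM spermidine and 5% glycerol, incubated 37 °C for 30 min with or without compound. Products were run on a 1% agarose gel in TAE at 15 V for 7 h and stained with ethidium bromide (0.5 µg/mL) for 30 min.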

T47D = assay: Cytotoxicity against human T47D cells measured on day 4 by CCK8 assay; type: functional, cell-based; settings: 96 h; how it was run: as §1
[2] = target: DNA topoisomerase 2-alpha (Homo sapiens) (UniProt P11388); assay: Inhibition of recombinant human DNA topoisomerase-2alpha using supercoiled pBR322 plasmid DNA as substrate at 100 uM after 30 mins by agarose gel electrophoresis relative to control
Chain of DNA topoisomerase 2-alpha (Homo sapiens) (P11388 whole entry): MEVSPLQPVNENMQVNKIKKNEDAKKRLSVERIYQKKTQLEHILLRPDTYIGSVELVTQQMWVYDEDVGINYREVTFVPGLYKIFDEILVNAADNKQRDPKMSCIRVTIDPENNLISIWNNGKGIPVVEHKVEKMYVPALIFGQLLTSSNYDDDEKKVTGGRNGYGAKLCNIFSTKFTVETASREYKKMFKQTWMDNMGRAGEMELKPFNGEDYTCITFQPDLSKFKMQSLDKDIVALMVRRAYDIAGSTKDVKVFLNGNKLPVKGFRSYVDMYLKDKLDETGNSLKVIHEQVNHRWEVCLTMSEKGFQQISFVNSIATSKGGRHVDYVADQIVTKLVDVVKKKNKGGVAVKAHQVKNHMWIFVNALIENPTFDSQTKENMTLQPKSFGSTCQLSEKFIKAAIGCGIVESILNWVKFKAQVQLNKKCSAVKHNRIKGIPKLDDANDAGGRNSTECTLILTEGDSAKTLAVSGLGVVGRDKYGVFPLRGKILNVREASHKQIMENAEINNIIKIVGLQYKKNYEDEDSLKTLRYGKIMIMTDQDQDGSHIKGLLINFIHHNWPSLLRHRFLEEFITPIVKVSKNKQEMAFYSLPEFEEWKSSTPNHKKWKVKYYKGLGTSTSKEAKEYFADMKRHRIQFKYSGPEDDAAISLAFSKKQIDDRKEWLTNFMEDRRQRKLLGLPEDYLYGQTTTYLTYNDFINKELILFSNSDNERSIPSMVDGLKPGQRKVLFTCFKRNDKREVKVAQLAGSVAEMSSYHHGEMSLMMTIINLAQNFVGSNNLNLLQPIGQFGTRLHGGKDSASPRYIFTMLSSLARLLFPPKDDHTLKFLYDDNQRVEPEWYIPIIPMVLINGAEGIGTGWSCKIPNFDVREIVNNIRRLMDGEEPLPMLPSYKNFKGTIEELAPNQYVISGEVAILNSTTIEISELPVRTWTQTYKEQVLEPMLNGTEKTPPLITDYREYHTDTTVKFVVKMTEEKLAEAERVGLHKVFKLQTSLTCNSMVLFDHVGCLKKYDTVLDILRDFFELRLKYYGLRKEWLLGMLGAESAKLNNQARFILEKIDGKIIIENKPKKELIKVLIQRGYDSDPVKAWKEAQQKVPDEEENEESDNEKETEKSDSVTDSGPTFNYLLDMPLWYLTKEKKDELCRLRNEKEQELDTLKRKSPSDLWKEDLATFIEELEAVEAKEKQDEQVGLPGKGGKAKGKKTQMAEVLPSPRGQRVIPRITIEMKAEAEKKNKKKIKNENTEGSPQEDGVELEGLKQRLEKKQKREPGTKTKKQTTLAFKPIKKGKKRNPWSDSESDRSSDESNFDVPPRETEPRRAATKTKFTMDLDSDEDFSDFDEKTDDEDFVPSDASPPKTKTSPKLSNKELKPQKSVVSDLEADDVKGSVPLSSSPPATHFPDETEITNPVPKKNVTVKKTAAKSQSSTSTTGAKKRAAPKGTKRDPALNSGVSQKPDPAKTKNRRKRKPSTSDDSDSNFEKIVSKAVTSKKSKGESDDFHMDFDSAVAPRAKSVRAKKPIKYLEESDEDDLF
How it was run: (§3)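 200 ng supercoiled pBR322 with 1 unit human topo II, incubated 30 min at 30 °C with or without compound in 10 mM Tris–HCl pH 7.9, 50 mM NaCl, 5 mM MgCl2, 1 mM EDTA, 1 mM ATP and 15 µg/mL BSA. Reaction was stopped with 7 mM EDTA and run on 1% agarose in TAE at 25 V. Gel was stained with ethidium bromide, visualized under UV, and supercoiled DNA quantitated densitometrically.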

[3] = target: DNA topoisomerase 2-alpha (Homo sapiens) (UniProt P11388); assay: Inhibition of recombinant human DNA topoisomerase-2alpha using supercoiled pBR322 plasmid DNA as substrate at 20 uM after 30 mins by agarose gel electrophoresis relative to control; how it was run: as §3
[4] = target: T1, DNA topoisomerase 1 (Homo sapiens); assay: Inhibition of recombinant human DNA topoisomerase-1 assessed as relaxation of supercoiled DNA pBR322 at 20 uM after 30 mins by agarose gel electrophoresis relative to control; how it was run: as §2

Row | Structure (SMILES) | IC50 (HCT-15) [µM] | IC50 (HeLa) [µM] | IC50 (DU-145) [µM] | inhibition [1] [%] | IC50 (T47D) [µM] | inhibition [2] [%] | inhibition [3] [%] | inhibition [4] [%]
1 | Oc1ccc(-c2cc(-c3ccsc3)cc(-c3ccccc3O)n2)cc1 | > 50 | > 50 | > 50 | 13.8 | > 50 | 80.6 | 9.7 | –
2 | Oc1ccc(-c2cc(-c3cccnc3)cc(-c3ccccc3O)n2)cc1 | > 50 | > 50 | > 50 | 1.5 | > 50 | 8.3 | – | 0
3 | Oc1cccc(-c2cc(-c3cccnc3)cc(-c3cccc(O)c3)n2)c1 | > 50 | > 50 | > 50 | 2.1 | > 50 | 11.2 | – | 1.9
4 | Oc1cccc(-c2cc(-c3ccco3)cc(-c3cccc(O)c3)n2)c1 | 1.89 | 5.99 | 2.15 | 97.8 | 3.52 | 88.2 | 20.6 | 0
5 | Oc1ccccc1-c1cc(-c2ccco2)cc(-c2ccccc2O)n1 | > 50 | > 50 | > 50 | 89.1 | > 50 | 52.2 | 13.3 | 0.2
6 | Oc1ccccc1-c1cc(-c2ccsc2)cc(-c2ccccc2O)n1 | > 50 | > 50 | > 50 | 0 | > 50 | 84.5 | 4.7 | –
7 | Oc1cccc(-c2cc(-c3ccco3)cc(-c3ccccc3O)n2)c1 | > 50 | > 50 | 1.79 | 90.1 | 0.82 | 81.2 | 21.5 | 0
8 | CC[C@@]1(O)C(=O)OCc2c1cc1n(c2=O)Cc2cc3ccccc3nc2-1 [CAMPTOTHECIN] | 2.82 | 0.18 | 0.02 | – | 1.84 | – | – | –
9 | Oc1cccc(-c2cc(-c3ccsc3)cc(-c3ccccc3O)n2)c1 | > 50 | > 50 | > 50 | 10.2 | > 50 | 78.2 | 11 | –
10 | Oc1ccccc1-c1cc(-c2cccs2)cc(-c2ccccc2O)n1 | > 50 | > 50 | > 50 | 77.2 | > 50 | 55.9 | 10.8 | 0.2
11 | Oc1cccc(-c2cc(-c3ccoc3)cc(-c3cccc(O)c3)n2)c1 | 1.02 | 4.63 | 1.65 | 44.2 | 2.59 | 7.3 | – | 2
12 | Oc1ccc(-c2cc(-c3ccoc3)cc(-c3cccc(O)c3)n2)cc1 | 0.93 | 3.31 | 2.7 | 37.4 | 2.61 | 95 | 19.7 | 1.3
13 | Oc1ccc(-c2cc(-c3ccco3)cc(-c3cccc(O)c3)n2)cc1 | 0.84 | 5.17 | 2.07 | 100 | 1.28 | 92.8 | 21.8 | 1.5
14 | Oc1ccc(-c2cc(-c3ccsc3)cc(-c3ccc(O)cc3)n2)cc1 | 1.04 | 4.37 | 2.06 | 61.7 | 1.77 | 81.2 | 57.9 | 7.5
15 | Oc1ccc(-c2cc(-c3cccs3)cc(-c3cccc(O)c3)n2)cc1 | 1.77 | 4.14 | 1.89 | 85.7 | 0.78 | 88.6 | 21.5 | 1.1
16 | Oc1ccc(-c2cc(-c3ccco3)cc(-c3ccccc3O)n2)cc1 | > 50 | > 50 | > 50 | 83 | > 50 | 84.8 | 13.6 | 0
17 | COc1cc([C@@H]2c3cc4c(cc3[C@@H](O[C@@H]3O[C@@H]5CO[C@@H](C)O[C@H]5[C@H](O)[C@H]3O)[C@H]3COC(=O)[C@H]23)OCO4)cc(OC)c1O [ETOPOSIDE] | 18.9 | 7.32 | 2.09 | – | 13.7 | – | – | –
18 | Oc1ccc(-c2cc(-c3cccnc3)cc(-c3cccc(O)c3)n2)cc1 | > 50 | > 50 | 6.39 | 5.9 | > 50 | 14.8 | – | 2.8
19 | Oc1ccc(-c2cc(-c3cccs3)cc(-c3ccccc3O)n2)cc1 | > 50 | > 50 | > 50 | 72.2 | > 50 | 76.4 | 30.2 | 2
20 | Oc1cccc(-c2cc(-c3ccoc3)cc(-c3ccccc3O)n2)c1 | > 50 | > 50 | 2.79 | 29.5 | > 50 | 62.1 | 7 | –
21 | Oc1ccc(-c2cc(-c3ccoc3)cc(-c3ccc(O)cc3)n2)cc1 | 1.53 | 3.42 | 3.44 | 74.9 | 3.46 | 12 | – | 0
22 | Oc1ccccc1-c1cc(-c2ccoc2)cc(-c2ccccc2O)n1 | > 50 | > 50 | > 50 | 1 | > 50 | 12.2 | – | –
23 | Oc1ccc(-c2cc(-c3ccccn3)cc(-c3ccccc3O)n2)cc1 | > 50 | > 50 | 25.4 | 0.2 | > 50 | 7.8 | – | –
24 | Oc1ccccc1-c1cc(-c2cccnc2)cc(-c2ccccc2O)n1 | > 50 | > 50 | > 50 | 66.4 | > 50 | 5.2 | – | 0
25 | Oc1ccccc1-c1cc(-c2ccccn2)cc(-c2ccccc2O)n1 | > 50 | > 50 | > 50 | 0.8 | > 50 | 65.5 | 4.3 | –
26 | Oc1ccc(-c2cc(-c3ccsc3)cc(-c3cccc(O)c3)n2)cc1 | 1.18 | 2.58 | 2.23 | 17.1 | 0.76 | 91.5 | 44.7 | –
27 | COc1cccc2c1C(=O)c1c(O)c3c(c(O)c1C2=O)C[C@@](O)(C(=O)CO)C[C@@H]3O[C@H]1C[C@H](N)[C@H](O)[C@H](C)O1 [DOXORUBICIN] | 1.23 | 0.88 | – | – | 1.34 | – | – | –
28 | Oc1ccc(-c2cc(-c3ccccn3)cc(-c3ccc(O)cc3)n2)cc1 | > 50 | > 50 | > 50 | 1.4 | 1.04 | 27.4 | – | –
29 | Oc1cccc(-c2cc(-c3ccccn3)cc(-c3cccc(O)c3)n2)c1 | 3.51 | 6.5 | 3.61 | 8.3 | 1.41 | 52.2 | 4.3 | –
30 | Oc1ccc(-c2cc(-c3ccccn3)cc(-c3cccc(O)c3)n2)cc1 | > 50 | 1.93 | 1.98 | 2.4 | 0.98 | 11.9 | – | –
